Measured values taken from ChEMBL document CHEMBL4184148 (Bioorg Med Chem Lett, 2017).

Tests used:
[1] = target: Tyrosine-protein kinase Fyn (Homo sapiens) (UniProt P06241); assay: Binding affinity to wild-type human partial length FYN (T243 to L534 residues) expressed in Escherichia coli BL21 at 1 uM by Kinomescan method relative to control
[2] = target: Cyclin-G-associated kinase (Homo sapiens) (UniProt O14976); assay: Binding affinity to wild-type human partial length GAK (G13 to Y338 residues) expressed in Escherichia coli BL21 at 1 uM by Kinomescan method relative to control
[3] = target: Ephrin type-A receptor 3 (Homo sapiens) (UniProt P29320); assay: Binding affinity to wild-type human partial length EPHA3 (D604 to K889 residues) expressed in Escherichia coli BL21 at 1 uM by Kinomescan method relative to control
[4] = target: Dual specificity protein kinase TTK (Homo sapiens) (UniProt P33981); assay: Binding affinity to wild-type human partial length TTK (N505 to V798 residues) expressed in Escherichia coli BL21 at 1 uM by Kinomescan method relative to control
[5] = target: Rho-associated protein kinase 2 (Homo sapiens) (UniProt O75116); assay: Binding affinity to wild-type human partial length ROCK2 (M1 to T431 residues) expressed in HEK293 cells at 1 uM by Kinomescan method relative to control; assay type: cell-based
Rho-associated protein kinase 2 (Homo sapiens), sequence (O75116 whole entry, looked up, the tested form may be a part): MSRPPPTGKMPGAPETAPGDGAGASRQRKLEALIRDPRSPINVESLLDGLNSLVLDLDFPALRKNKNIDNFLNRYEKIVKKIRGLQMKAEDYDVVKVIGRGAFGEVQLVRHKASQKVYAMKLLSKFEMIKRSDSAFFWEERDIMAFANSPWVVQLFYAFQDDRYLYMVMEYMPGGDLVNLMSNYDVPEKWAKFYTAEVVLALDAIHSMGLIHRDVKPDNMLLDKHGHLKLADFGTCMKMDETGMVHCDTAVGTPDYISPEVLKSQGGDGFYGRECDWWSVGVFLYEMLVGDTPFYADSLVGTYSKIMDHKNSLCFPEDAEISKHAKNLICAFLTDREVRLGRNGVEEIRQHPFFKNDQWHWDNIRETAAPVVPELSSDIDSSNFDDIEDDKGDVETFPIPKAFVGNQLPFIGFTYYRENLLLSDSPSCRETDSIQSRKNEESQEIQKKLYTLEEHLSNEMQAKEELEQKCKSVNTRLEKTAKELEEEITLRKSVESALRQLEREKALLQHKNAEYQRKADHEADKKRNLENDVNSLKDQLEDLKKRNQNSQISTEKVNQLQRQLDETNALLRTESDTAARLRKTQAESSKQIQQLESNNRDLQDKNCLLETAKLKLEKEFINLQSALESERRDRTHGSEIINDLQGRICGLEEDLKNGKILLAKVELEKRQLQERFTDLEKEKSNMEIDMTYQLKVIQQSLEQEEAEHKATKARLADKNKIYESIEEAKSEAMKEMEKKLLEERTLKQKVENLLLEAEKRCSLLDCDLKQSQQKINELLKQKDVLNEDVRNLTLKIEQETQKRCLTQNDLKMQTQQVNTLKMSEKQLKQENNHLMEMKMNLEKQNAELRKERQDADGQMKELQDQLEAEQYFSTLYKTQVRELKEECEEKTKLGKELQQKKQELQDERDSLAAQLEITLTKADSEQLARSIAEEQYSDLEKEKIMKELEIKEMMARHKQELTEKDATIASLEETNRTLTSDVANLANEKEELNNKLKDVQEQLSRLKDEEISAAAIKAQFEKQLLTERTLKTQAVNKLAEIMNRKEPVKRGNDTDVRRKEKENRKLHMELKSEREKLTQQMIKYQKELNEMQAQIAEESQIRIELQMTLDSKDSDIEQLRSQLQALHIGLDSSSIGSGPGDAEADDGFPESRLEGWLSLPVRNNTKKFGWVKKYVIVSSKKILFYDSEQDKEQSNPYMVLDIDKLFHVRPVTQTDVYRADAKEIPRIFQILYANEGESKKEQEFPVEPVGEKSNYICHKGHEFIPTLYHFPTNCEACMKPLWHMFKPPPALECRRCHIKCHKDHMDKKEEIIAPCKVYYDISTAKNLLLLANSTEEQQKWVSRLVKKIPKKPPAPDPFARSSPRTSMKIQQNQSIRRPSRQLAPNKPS

[6] = target: Cyclin-dependent kinase-like 3 (Homo sapiens) (UniProt Q8IVW4); assay: Binding affinity to wild-type human partial length CDKL3 (M1 to D327 residues) expressed in Escherichia coli BL21 at 1 uM by Kinomescan method relative to control
Cyclin-dependent kinase-like 3 (Homo sapiens), sequence (Q8IVW4 whole entry, looked up, the tested form may be a part): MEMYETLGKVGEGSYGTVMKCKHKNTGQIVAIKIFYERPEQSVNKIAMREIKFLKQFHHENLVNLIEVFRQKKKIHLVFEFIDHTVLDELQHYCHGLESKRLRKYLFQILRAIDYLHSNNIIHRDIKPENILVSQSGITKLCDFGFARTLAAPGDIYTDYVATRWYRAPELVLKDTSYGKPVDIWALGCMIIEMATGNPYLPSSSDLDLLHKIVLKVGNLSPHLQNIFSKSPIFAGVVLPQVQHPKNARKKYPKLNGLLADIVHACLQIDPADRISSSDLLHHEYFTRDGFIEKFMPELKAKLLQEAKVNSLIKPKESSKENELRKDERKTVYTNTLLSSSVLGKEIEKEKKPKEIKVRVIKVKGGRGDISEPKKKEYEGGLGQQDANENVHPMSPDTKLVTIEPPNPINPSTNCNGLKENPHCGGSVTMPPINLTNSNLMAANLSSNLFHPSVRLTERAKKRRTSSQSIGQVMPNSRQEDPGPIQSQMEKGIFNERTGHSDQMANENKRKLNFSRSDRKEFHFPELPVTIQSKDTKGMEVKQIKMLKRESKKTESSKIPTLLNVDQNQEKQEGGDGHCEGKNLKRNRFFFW

[7] = target: Activin receptor type-1 (Homo sapiens) (UniProt Q04771); assay: Binding affinity to wild-type human ACVR1 (C188 to C509 residues) expressed in Escherichia coli BL21 at 1 uM by Kinomescan method relative to control
[8] = target: Dual specificity mitogen-activated protein kinase kinase 5 (Homo sapiens) (UniProt Q13163); assay: Binding affinity to wild-type human partial length MEK5 (L98 to P448 residues) expressed in HEK293 cells at 1 uM by Kinomescan method relative to control; assay type: cell-based
[9] = target: TRAF2 and NCK-interacting protein kinase (Homo sapiens) (UniProt Q9UKE5); assay: Binding affinity to wild-type human partial length TNIK (D4 to K311 residues) expressed in Escherichia coli BL21 at 1 uM by Kinomescan method relative to control
TRAF2 and NCK-interacting protein kinase (Homo sapiens), sequence (Q9UKE5 whole entry, looked up, the tested form may be a part): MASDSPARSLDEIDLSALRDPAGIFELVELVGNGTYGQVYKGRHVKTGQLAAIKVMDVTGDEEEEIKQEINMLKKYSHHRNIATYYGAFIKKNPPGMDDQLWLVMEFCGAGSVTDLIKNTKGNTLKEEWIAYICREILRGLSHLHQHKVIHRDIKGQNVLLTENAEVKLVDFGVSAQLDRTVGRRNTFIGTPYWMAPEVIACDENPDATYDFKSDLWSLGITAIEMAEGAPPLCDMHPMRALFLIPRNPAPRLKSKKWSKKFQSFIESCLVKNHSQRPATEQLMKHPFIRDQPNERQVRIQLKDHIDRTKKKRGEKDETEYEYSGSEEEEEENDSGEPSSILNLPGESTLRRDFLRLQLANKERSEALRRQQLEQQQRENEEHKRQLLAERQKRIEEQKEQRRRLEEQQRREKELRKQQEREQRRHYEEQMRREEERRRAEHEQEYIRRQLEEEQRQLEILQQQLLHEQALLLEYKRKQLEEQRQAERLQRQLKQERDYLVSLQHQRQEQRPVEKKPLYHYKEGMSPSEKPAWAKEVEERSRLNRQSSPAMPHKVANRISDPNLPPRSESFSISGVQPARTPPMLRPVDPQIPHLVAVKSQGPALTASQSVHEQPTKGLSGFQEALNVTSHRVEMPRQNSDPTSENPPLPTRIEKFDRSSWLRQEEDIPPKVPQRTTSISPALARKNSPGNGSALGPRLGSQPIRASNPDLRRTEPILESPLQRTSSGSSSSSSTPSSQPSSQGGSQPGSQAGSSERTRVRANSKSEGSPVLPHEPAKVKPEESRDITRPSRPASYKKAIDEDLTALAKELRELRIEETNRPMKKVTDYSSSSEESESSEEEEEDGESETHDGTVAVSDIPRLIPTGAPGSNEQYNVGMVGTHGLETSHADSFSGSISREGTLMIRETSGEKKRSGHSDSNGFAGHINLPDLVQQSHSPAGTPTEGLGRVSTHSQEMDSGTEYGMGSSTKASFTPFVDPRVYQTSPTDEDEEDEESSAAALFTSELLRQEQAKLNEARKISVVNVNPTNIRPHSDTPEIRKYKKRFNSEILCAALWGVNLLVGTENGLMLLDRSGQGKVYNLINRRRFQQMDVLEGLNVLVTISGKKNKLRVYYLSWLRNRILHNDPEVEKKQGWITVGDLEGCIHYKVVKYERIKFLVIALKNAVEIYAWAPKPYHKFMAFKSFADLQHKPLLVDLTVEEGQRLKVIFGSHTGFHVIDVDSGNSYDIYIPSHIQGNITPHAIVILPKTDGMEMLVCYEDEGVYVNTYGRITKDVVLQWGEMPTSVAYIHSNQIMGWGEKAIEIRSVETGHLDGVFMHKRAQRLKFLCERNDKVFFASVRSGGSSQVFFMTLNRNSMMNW

[10] = target: Protein kinase C theta type (Homo sapiens) (UniProt Q04759); assay: Binding affinity to wild-type human partial length PRKCQ (L350 to S706 residues) expressed in Escherichia coli BL21 at 1 uM by Kinomescan method relative to control
[11] = target: Phosphatidylinositol 5-phosphate 4-kinase type-2 beta (Homo sapiens) (UniProt P78356); assay: Binding affinity to wild-type human full length PIP5K2B (M1 to T416 residues) expressed in Escherichia coli BL21 at 1 uM by Kinomescan method relative to control
Summary of the method: (§1)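 Kinome-wide competition binding panel run by an outside provider, with each compound tested at a single concentration. Activity is read against the kinase panel.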

[12] = target: Serine/threonine-protein kinase Chk2 (Homo sapiens) (UniProt O96017); assay: Binding affinity to wild-type human partial length CHEK2 (S253 to E574 residues) expressed in Escherichia coli BL21 at 1 uM by Kinomescan method relative to control
[13] = target: Bone morphogenetic protein receptor type-2 (Homo sapiens) (UniProt Q13873); assay: Binding affinity to wild-type human partial length BMPR2 (R179 to Q526 residues) expressed in HEK293 cells at 1 uM by Kinomescan method relative to control; assay type: cell-based
[14] = tested on: Receptor-type tyrosine-protein kinase FLT3 (Homo sapiens), P36888 [D835H]; assay: Binding affinity to human partial length FLT3 D835H mutant (V592 to Y969 residues) expressed in Escherichia coli BL21 at 1 uM by Kinomescan method relative to control
[15] = target: Serine/threonine-protein kinase MARK2 (Homo sapiens) (UniProt Q7KZI7); assay: Binding affinity to wild-type human partial length MARK2 (M1 to R450 residues) expressed in Escherichia coli BL21 at 1 uM by Kinomescan method relative to control
[16] = target: Casein kinase I isoform gamma-1 (Homo sapiens) (UniProt Q9HCP0); assay: Binding affinity to wild-type human partial length CSNK1G1 (T15 to S353 residues) expressed in Escherichia coli BL21 at 1 uM by Kinomescan method relative to control
[17] = target: Myosin light chain kinase (Homo sapiens) (UniProt Q32MK0); assay: Binding affinity to wild-type human partial length MLCK (D488 to K800 residues) expressed in Escherichia coli BL21 at 1 uM by Kinomescan method relative to control
[18] = target: Serine/threonine-protein kinase Nek2 (Homo sapiens) (UniProt P51955); assay: Binding affinity to wild-type human partial length NEK2 (M1 to K309 residues) expressed in Escherichia coli BL21 at 1 uM by Kinomescan method relative to control
[19] = target: Ribosomal protein S6 kinase alpha-3 (Homo sapiens) (UniProt P51812); assay: Binding affinity to wild-type human partial length N-terminal RSK3 kinase domain 1 (M1 to Q385 residues) expressed in Escherichia coli BL21 at 1 uM by Kinomescan method relative to control
Ribosomal protein S6 kinase alpha-3 (Homo sapiens), sequence (P51812 whole entry, the tested form may be a part): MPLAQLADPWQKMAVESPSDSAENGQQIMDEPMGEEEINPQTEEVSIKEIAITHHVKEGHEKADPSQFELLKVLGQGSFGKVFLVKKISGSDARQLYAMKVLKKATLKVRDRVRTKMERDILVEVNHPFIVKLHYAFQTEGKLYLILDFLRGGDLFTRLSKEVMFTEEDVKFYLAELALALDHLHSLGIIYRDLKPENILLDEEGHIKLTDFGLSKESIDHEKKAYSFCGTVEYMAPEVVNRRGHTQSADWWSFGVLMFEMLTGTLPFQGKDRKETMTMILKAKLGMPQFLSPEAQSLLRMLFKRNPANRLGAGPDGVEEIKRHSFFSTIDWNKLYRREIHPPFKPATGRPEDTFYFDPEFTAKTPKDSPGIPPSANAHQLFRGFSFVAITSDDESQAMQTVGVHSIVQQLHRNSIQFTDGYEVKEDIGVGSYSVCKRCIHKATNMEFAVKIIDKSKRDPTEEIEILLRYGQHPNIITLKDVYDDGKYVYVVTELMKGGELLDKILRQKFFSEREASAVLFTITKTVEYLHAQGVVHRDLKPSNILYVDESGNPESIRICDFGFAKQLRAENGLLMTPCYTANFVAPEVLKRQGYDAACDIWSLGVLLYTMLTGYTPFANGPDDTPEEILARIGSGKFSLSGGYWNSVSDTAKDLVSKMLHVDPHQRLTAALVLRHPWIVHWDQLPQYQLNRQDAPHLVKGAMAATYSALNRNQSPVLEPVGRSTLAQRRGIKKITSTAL

[20] = target: Ribosomal protein S6 kinase alpha-4 (Homo sapiens) (UniProt O75676); assay: Binding affinity to wild-type human partial length C-terminal RPS6KA4 kinase domain 2 (M375 to T705 residues) expressed in HEK293 cells at 1 uM by Kinomescan method relative to control; assay type: cell-based
Ribosomal protein S6 kinase alpha-4 (Homo sapiens), sequence (O75676 whole entry, looked up, the tested form may be a part): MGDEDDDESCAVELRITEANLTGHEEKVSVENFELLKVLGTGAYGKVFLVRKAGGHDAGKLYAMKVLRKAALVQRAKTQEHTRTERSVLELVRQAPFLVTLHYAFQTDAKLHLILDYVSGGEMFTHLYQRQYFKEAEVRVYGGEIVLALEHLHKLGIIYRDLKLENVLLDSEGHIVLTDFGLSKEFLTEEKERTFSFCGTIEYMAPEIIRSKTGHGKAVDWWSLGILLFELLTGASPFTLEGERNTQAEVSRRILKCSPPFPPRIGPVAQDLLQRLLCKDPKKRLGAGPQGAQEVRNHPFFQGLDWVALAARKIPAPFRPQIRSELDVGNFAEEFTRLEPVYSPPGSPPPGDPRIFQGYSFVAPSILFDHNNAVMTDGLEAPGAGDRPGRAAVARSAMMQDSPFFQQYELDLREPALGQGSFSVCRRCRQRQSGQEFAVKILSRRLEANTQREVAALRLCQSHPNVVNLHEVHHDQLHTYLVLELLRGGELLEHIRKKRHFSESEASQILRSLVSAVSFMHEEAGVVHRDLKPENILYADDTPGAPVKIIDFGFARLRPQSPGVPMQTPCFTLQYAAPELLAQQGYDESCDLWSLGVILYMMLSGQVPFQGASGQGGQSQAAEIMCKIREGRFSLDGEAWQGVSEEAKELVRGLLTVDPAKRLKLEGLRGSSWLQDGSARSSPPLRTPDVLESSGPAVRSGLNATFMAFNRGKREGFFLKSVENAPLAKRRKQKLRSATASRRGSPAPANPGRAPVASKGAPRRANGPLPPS

[21] = target: Proto-oncogene tyrosine-protein kinase ROS (Homo sapiens) (UniProt P08922); assay: Binding affinity to wild-type human partial length ROS1 (A1921 to N2240 residues) expressed in Escherichia coli BL21 at 1 uM by Kinomescan method relative to control
[22] = target: SRSF protein kinase 2 (Homo sapiens) (UniProt P78362); assay: Binding affinity to wild-type human full length SRPK2 (M1 to S686 residues) expressed in Escherichia coli BL21 at 1 uM by Kinomescan method relative to control; summary of the method: as §1
[23] = target: Mitogen-activated protein kinase kinase kinase 10 (Homo sapiens) (UniProt Q02779); assay: Binding affinity to wild-type human partial length MLK2 (V52 to W380 residues) expressed in Escherichia coli BL21 at 1 uM by Kinomescan method relative to control
[24] = tested on: Mast/stem cell growth factor receptor Kit (Homo sapiens), P10721 [D816H]; assay: Binding affinity to human partial length KIT D816H mutant (I571 to D952 residues) expressed in HEK293 cells at 1 uM by Kinomescan method relative to control; assay type: cell-based
[25] = target: Phosphatidylinositol 3-kinase C2 domain-containing subunit gamma (Homo sapiens) (UniProt O75747); assay: Binding affinity to wild-type human partial length PIK3C2G (M1 to I1446 residues) expressed in HEK293 cells at 1 uM by Kinomescan method relative to control; assay type: cell-based
[26] = target: Cyclin-dependent kinase 8 (Homo sapiens) (UniProt P49336); assay: Binding affinity to wild-type human partial length CDK8 (M1 to T360 residues) expressed in Escherichia coli BL21 at 1 uM by Kinomescan method relative to control

Row | SMILES | Activity [1] [%] | Activity [2] [%] | Activity [3] [%] | Activity [4] [%] | Activity [5] [%] | Activity [6] [%] | Activity [7] [%] | Activity [8] [%] | Activity [9] [%] | Activity [10] [%] | Activity [11] [%] | Activity [12] [%] | Activity [13] [%] | Activity [14] [%] | Activity [15] [%] | Activity [16] [%] | Activity [17] [%] | Activity [18] [%] | Activity [19] [%] | Activity [20] [%] | further results
1 | C=CC(=O)Nc1ccc(C(=O)Nc2ccc(Nc3ncc4c(n3)N(C)c3ccc(C)cc3C(=O)N4C)cc2)cc1 | 81 | 82 | 100 | 86 | 100 | 98 | 93 | 99 | 100 | 96 | 83 | 97 | 95 | 92 | 100 | 100 | 90 | 99 | 89 | 96 | Activity [21]: 98%; Activity [22]: 99%; Activity [23]: 82%; Activity [24]: 83%; Activity [25]: 71%; Activity [26]: 78%
2 | CCC(=O)Nc1ccc(C(=O)Nc2ccc(Nc3ncc4c(n3)N(C)c3ccc(C)cc3C(=O)N4C)cc2)cc1 | 100 | 99 | 99 | 87 | 78 | 95 | 80 | 90 | 100 | 99 | 94 | 95 | 77 | 87 | 100 | 100 | 99 | 100 | 85 | 51 | Activity [21]: 81%; Activity [22]: 100%; Activity [23]: 74%; Activity [24]: 72%; Activity [25]: 81%; Activity [26]: 100%
